Results gathered from unrelated publications.
SETD7: Histone-lysine N-methyltransferase SETD7 (SETD7, Homo sapiens, UniProt Q8WTS6)
SLC10A2: Ileal sodium/bile acid cotransporter (SLC10A2, Homo sapiens, UniProt Q12908)

CCN(c1cc(C#CCN2CCOCC2)cc(C(=O)NCc2c(C)cc(C)[nH]c2=O)c1C)[C@H]1CC[C@H](N(C)CCOC)CC1 — inhibition (Histone-lysine N-methyltransferase SETD2 (SETD2, Homo sapiens, UniProt Q9BYW2); enzyme activity, inhibitor; 1 µM): 20%
CSCCC(NC=O)C(=O)NC(C)C(=O)O (stereo not drawn) — inhibition (SETD7; cell-free assay; 10 µM): 7%
C=C[C@H]1C[N@@]2CC[C@H]1C[C@H]2[C@H](O)c1ccnc2ccc(OC)cc12 — inhibition (SLC10A2; transporter uptake, inhibitor, radiometric; 1 mM): 59.9%
O=c1c(O)cccc2c([C@H]3Oc4cc(O)cc(O)c4C[C@H]3O)cc(O)c(O)c12 — inhibition (SETD7; cell-free assay; 10 µM): 16%
O=C(O)c1cc(=O)c2c(OCC(O)COc3cccc4oc(C(=O)O)cc(=O)c34)cccc2o1 — inhibition (SLC10A2; transporter uptake, inhibitor, radiometric; 1 mM): < 10%
CC(=O)N[C@H]1CSSC[C@@H](C(=O)N[C@H](Cc2c[nH]c3ccccc23)C(N)=O)NC(=O)[C@@H](Cc2ccccc2)NC(=O)[C@H](CCCNC(=N)N)NC1=O — inhibition (Melanocortin receptor 5 (MC5R, Homo sapiens, UniProt P33032); ligand displacement, radioligand; 10 µM, 40 min): 0%
O=c1c(O)cccc2cc(O)c(O)c(O)c12 — inhibition (SETD7; cell-free assay; 10 µM): 27%
CNC(=C[N+](=O)[O-])NCCSCc1ccc(CN(C)C)o1 — inhibition (SLC10A2; transporter uptake, inhibitor, radiometric; 1 mM): 30.2%
CN1CC(Oc2cnc(C#N)cc2-c2ccn3nc(NC(=O)C4CC4)cc3c2)C1 — inhibition (Serine/threonine-protein kinase 35 (STK35, Homo sapiens, UniProt Q8TDR2); enzyme activity, inhibitor; 1 µM): 1%
